Experimental data of several laboratories.
Organism: Escherichia coli
Observed: microbial growth

SMILES | technique | strain | time | setting | MIC
CCN(CC)c1ccc(C=NC(=O)c2ccccc2)c(O)c1 | broth dilution | ATCC25922 | – | – | > 256 mg/L
C[C@H]1COc2c(N3CCN(C)CC3)c(F)cc3c(=O)c(C(=O)O)cn1c23 | – | – | – | – | ≤ 0.12 mg/L
COc1cc(Cc2cnc(N)nc2N)cc(OC)c1OC | broth dilution | BW25113 | 18 h | – | 0.25 mg/L
NC[C@H]1O[C@H](O[C@H]2[C@H](O)[C@@H](O[C@H]3O[C@H](CO)[C@@H](O)[C@H](N)[C@H]3O)[C@H](N)C[C@@H]2N)[C@H](N)C[C@@H]1O | – | – | – | – | ≤ 1 mg/L
Cc1ccc2[nH]nc(-c3nnc(Nc4ccc(Cl)c(Cl)c4)s3)c2c1 | – | ATCC25922 | – | – | 140 mg/L
O=C(N[C@H](CO)[C@H](O)c1ccc([N+](=O)[O-])cc1)C(Cl)Cl | broth dilution | ATCC10536 | – | – | 3.12 mg/L
Cc1ccc2[nH]nc(-c3nnc(Nc4ccc(F)cc4)s3)c2c1 | – | ATCC25922 | – | – | 51.9 mg/L
COc1ccc2ccc(O)c(/C=N/[C@H]3CCCC[C@H]3/N=C/c3ccc(-c4ccccc4)cc3O)c2c1 | broth dilution | – | – | – | > 40 µM
CCCCCCCCCCCC[N+](C)(C)Cc1ccccc1 | – | – | – | – | 63 µM
Cc1onc(-c2ccccc2)c1C(=O)N[C@@H]1C(=O)N2[C@@H]1SC(C)(C)[C@@H]2C(=O)O | broth dilution | ATCC25922 | – | – | < 0.5 mg/L
Brc1ccc2nc(SCc3ccccc3)c(CNCc3ccc(CN4CCCC4)cc3)cc2c1 | broth dilution | – | – | – | > 128 mg/L
Cc1ccc2[nH]nc(-c3nnc(Nc4ccc(Br)cc4)s3)c2c1 | – | ATCC25922 | – | – | 251 mg/L
c1ccc(CSc2nc3ccccc3cc2CNCc2ccc(CN3CCCC3)cc2)cc1 | broth dilution | – | – | – | > 128 mg/L
O=C(O)c1cn(C2CC2)c2cc(N3CCNCC3)c(F)cc2c1=O | broth dilution | ATCC25922 | 16 h | – | 0.1 µM
CC(C)(O/N=C(\C(=O)N[C@@H]1C(=O)N2C(C(=O)[O-])=C(C[n+]3ccccc3)CS[C@H]12)c1csc(N)n1)C(=O)O | – | – | – | – | 0.25 mg/L
Cc1ccc2[nH]nc(-c3nnc(Nc4ccc(Cl)c(Br)c4)s3)c2c1 | – | ATCC25922 | – | – | 247 mg/L
CCN1CCC(CCNCc2cc3cc(OC)c(OC)c(OC)c3nc2SCc2ccccc2)CC1 | broth dilution | – | – | – | > 128 mg/L
CC[C@H]1OC(=O)[C@H](C)[C@@H](O[C@H]2C[C@@](C)(OC)[C@@H](O)[C@H](C)O2)[C@H](C)[C@@H](O[C@@H]2O[C@H](C)C[C@H](N(C)C)[C@H]2O)[C@](C)(O)C[C@@H](C)CN(C)[C@H](C)[C@@H](O)[C@]1(C)O | broth dilution | – | – | – | 4 µM
COc1ccc(-n2nc(C(=O)c3ccc(Nc4cnccn4)cc3)sc2=N)cc1 | broth dilution | ATCC10536 | – | – | 12.5 mg/L
CNC(C)C1CCC(N)C(OC2C(N)CC(N)C(OC3OCC(C)(O)C(NC)C3O)C2O)O1 (stereo not drawn) | broth dilution | – | – | – | 2 mg/L
O=C(O)c1cn(C2CC2)c2cc(N3CCNCC3)c(F)cc2c1=O | broth dilution | ATCC25922 | – | – | 4 mg/L

SMILES | technique | strain | time | setting | MIC
COc1ccc2ccc(O)c(/C=N/[C@H]3CCCC[C@H]3/N=C/c3ccc(OCCN4CCCCC4)cc3O)c2c1 | broth dilution | – | – | – | > 40 µM
CN1CCN(CCNCc2cc3cc(-c4ccccc4)ccc3nc2SCc2ccccc2)CC1 | broth dilution | – | – | – | 16 mg/L
Cc1cc(O)cc(Nc2nnc(-c3n[nH]c4ccc(C)cc34)s2)c1 | – | ATCC25922 | – | – | 176 mg/L
COc1ccc2ccc(O)c(/C=N/[C@H]3CCCC[C@H]3/N=C/c3c(O)cccc3F)c2c1 | broth dilution | – | – | – | > 40 µM
Cc1ccc2[nH]nc(-c3nnc(Nc4ccc(O)cc4)s3)c2c1 | – | ATCC25922 | – | – | 64.7 mg/L
[H]/N=C(/N)N[C@H]1[C@H](O)[C@@H](O)[C@H](O[C@@H]2O[C@@H](C)[C@](O)(C=O)[C@H]2O[C@@H]2O[C@@H](CO)[C@H](O)[C@@H](O)[C@@H]2NC)[C@@H](N/C(N)=N\[H])[C@@H]1O | broth dilution | ATCC25 ATCC25922 | – | – | 20 mg/L
c1ccc(CSc2nc3ccc(-c4ccccc4)cc3cc2CNCc2ccc(CN3CCCC3)cc2)cc1 | broth dilution | – | – | – | > 128 mg/L
CC(=O)C1=NN(c2ccccc2)C(=C(C#N)C(=O)c2ccc(Nc3cnccn3)cc2)S1 | broth dilution | ATCC10536 | – | – | 100 mg/L
COc1cc2cc(CNCCC3CCN(C4CCCC4)CC3)c(SCc3ccccc3)nc2c(OC)c1OC | broth dilution | – | – | – | > 128 mg/L
N=c1sc(C(=O)c2ccc(Nc3cnccn3)cc2)nn1-c1ccccc1 | broth dilution | ATCC10536 | – | – | 50 mg/L
C[C@@H](O)[C@H]1C(=O)N2C(C(=O)O)=C(S[C@@H]3CN[C@H](C(=O)N(C)C)C3)[C@H](C)[C@H]12 | – | ATCC25922 | – | drug-resistant strain | 0.15 mg/L
c1ccc(CSc2nc3ccccc3cc2CNCc2ccc(N3CCCCC3)cc2)cc1 | broth dilution | – | – | – | > 128 mg/L
CN(C)c1cc(NC(=O)CNC(C)(C)C)c(O)c2c1C[C@H]1C[C@H]3[C@H](N(C)C)C(O)=C(C(N)=O)C(=O)[C@@]3(O)C(O)=C1C2=O | – | – | – | – | ≤ 0.5 mg/L
Cc1ccc2[nH]nc(-c3nnc(Nc4ccc(C)c(C)c4)s3)c2c1 | – | ATCC25922 | – | – | 124 mg/L
CC(=O)OCC1=C(C(=O)O)N2C(=O)[C@@H](NC(=O)Cc3cccs3)[C@H]2SC1 | broth dilution | ATCC10536 | – | – | 3.12 mg/L
CCN(CC)c1ccc(C=NC(=S)c2ccccc2)c(O)c1 | broth dilution | ATCC25922 | – | – | > 256 mg/L
[H]/N=C(/N)N[C@H]1[C@H](O)[C@@H](O)[C@H](O[C@@H]2O[C@@H](C)[C@](O)(C=O)[C@H]2O[C@@H]2O[C@@H](CO)[C@H](O)[C@@H](O)[C@@H]2NC)[C@@H](N/C(N)=N\[H])[C@@H]1O | broth dilution | ATCC25922 | – | – | 2 mg/L
N#CC(C#N)=C1SC(C(=O)c2ccc(Nc3cnccn3)cc2)=NN1c1ccc([N+](=O)[O-])cc1 | broth dilution | ATCC10536 | – | – | 12.5 mg/L
CCOC(=O)C(C)c1n[nH]c2nc(N)[nH]c(=O)c2c1=O (stereo not drawn) | broth dilution | BW25113 | 18 h | – | > 100 mg/L
CCN1CCC(CCNCc2cc3cc(-c4ccccc4)ccc3nc2SCc2ccccc2)CC1 | broth dilution | – | – | – | 8 mg/L
CC1(C)S[C@@H]2[C@H](NC(=O)[C@H](N)c3ccccc3)C(=O)N2[C@H]1C(=O)O | broth dilution | ATCC25922 | 18 h | dark | 16 µM
